Active and inactive are the calls of the source. The rule behind the calls is not given here.
Legend:
Format in all cases: functional, cell-based
HeLa [1] = test: Antiproliferative activity against human HeLa cells after 24 hrs by WST-1 assay
Summary of the method: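 HeLa cells grown in RPMI 1640 with 10% inactivated FBS, penicillin, streptomycin and L-glutamine at 37 °C under 5% CO2. They were trypsinized, seeded at 5 × 10³ cells/well, and left 12 h. Compounds were added at five concentrations for 24 h. WST-1 was added and absorbance read at 450 nm. IC50 was calculated from absorbance.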

HeLa [2] = test: Cell cycle arrest in human HeLa cells assessed as increase in G1 phase cells after 24 hrs by flow cytometry using propidium iodide staining
Summary of the method: (§1)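 After 24 h drug exposure at 37 °C, HeLa cells were trypsinized. About 1 × 10⁶ cells were washed twice in cold PBS and fixed overnight in chilled 75% methanol at −20 °C. DNA content was measured by propidium iodide flow cytometry, and the percentage of cells in each cycle phase was calculated. Untreated cultures served as controls.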

HeLa [3] = test: Decrease in CyclinD1 protein expression in human HeLa cells after 24 hrs by Western blotting
Summary of the method: (§2)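 HeLa cells were treated 24 h, trypsinized, washed in ice-cold PBS and lysed on ice in RIPA with PMSF. Lysates were clarified at 12,000 rpm, 4 °C, 15 min, and protein was measured by Bradford. Extracts ran on 12% SDS–PAGE onto PVDF, with milk/Tween blocking for 2 h. Rabbit anti-cyclin D1 and anti-Rb (1:100) and biotinylated anti-rabbit (1:400) were each applied 1 h at 37 °C, with ABC detection. β-actin was the loading control.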

HeLa [4] = test: Decrease in Rb protein expression in human HeLa cells after 24 hrs by Western blotting; summary of the method: as §2
HeLa [5] = test: Decrease in Rb phosphorylation in human HeLa cells after 24 hrs by Western blotting; summary of the method: as §2
HeLa [6] = test: Cell cycle arrest in human HeLa cells assessed as decrease in S phase cells after 24 hrs by flow cytometry using propidium iodide staining; summary of the method: as §1
HeLa [7] = test: Cell cycle arrest in human HeLa cells assessed as decrease in G2-M phase cells after 24 hrs by flow cytometry using propidium iodide staining; summary of the method: as §1

SMILES | IC50 (HeLa [1]) | Activity (HeLa [2]) | also measured
C=C[C@]1(C)CC[C@@H](C(=C)CNCCCC)C[C@H]1C(=C)C | 10.8 µM | Active | Activity (HeLa [3]): Active; Activity (HeLa [4]): inactive; Activity (HeLa [5]): Active; Activity (HeLa [6]): Active; Activity (HeLa [7]): Active
C=C[C@]1(C)CC[C@@H](C(=C)C)C[C@H]1C(=C)C | 236 µM | Active | 
C=C[C@]1(C)CC[C@@H](C(=C)CN(CC)CC)C[C@H]1C(=C)C | 14.3 µM | Active | 
C=C[C@]1(C)CC[C@@H](C(=C)COCCOC)C[C@H]1C(=C)C | 238 µM | Active | 
C=C[C@]1(C)CC[C@@H](C(=C)COCCCC)C[C@H]1C(=C)C | 266 µM | Active | 
C=C[C@]1(C)CC[C@@H](C(=C)COC)C[C@H]1C(=C)C | 212 µM | Active | 
C=C[C@]1(C)CC[C@@H](C(=C)Cn2ccnc2)C[C@H]1C(=C)C | 15.7 µM | Active | 
C=C[C@]1(C)CC[C@@H](C(=C)COCC)C[C@H]1C(=C)C | 106 µM | Active | 
C=C[C@]1(C)CC[C@@H](C(=C)CNC(C)(C)C)C[C@H]1C(=C)C | 25.4 µM | Active | 

The next molecules have a lower IC50 (HeLa [1]) than those just listed; values first:

IC50 (HeLa [1]) | SMILES | Activity (HeLa [2]) | also measured
0.52 µM | C=C[C@]1(C)CC[C@@H](C(=C)CNC2CCCC2)C[C@H]1C(=C)C | Active | 
0.04 µM | C=C[C@]1(C)CC[C@@H](C(=C)CNC(C)C)C[C@H]1C(=C)C | Active | 
3.39 µM | C=C[C@]1(C)CC[C@@H](C(=C)CNC2CCCCC2)C[C@H]1C(=C)C | Active | 
5.9 µM | C=C[C@]1(C)CC[C@@H](C(=C)CNC2CCCCCCC2)C[C@H]1C(=C)C | Active | 
